This passage reports APTT results from ChEMBL document CHEMBL1133654, “Studies directed at the use of a parallel synthesis matrix to increase throughput in an in vivo assay” (2000).

The nature of the experiment: Mean plasma clotting time (APTT) was measured following a single colonic dose with heparin in rats. The class given is functional, Rattus norvegicus. In outline: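 Male Sprague-Dawley rats (300-350 g, fasted 12 h, groups of 5) were anesthetized with ketamine 44 mg/kg im and given one colonic dose (1 mL/kg) by catheter through the anus. Dosing was delivery agent 50 mg/kg plus heparin 25 mg/kg for single agents, or 50 mg/kg for mixtures, as a sonicated solution of apparent pH about 7. Citrated cardiac blood was taken at 0-1.5 h, and mean peak plasma APTT was reported.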
With `COc1ccccc1C(=O)NCCCCCCCC(=O)O`, the APTT amounted to 27 s.

Regarding `Cc1ccccc1C(=O)NCCCCCCCCCC(=O)O`, the APTT amounted to 34 s.

Molecule `O=C(O)CCCCCCCCCNC(=O)c1ccccc1` yielded an APTT of 31 s.

The molecule `O=C(O)CCCCCCCCCCCNC(=O)c1ccccc1` yielded an APTT of 24 s.

The molecule `O=C(O)CCCCCCCCCCCNC(=O)c1ccccc1F` displayed an APTT of 33 s.

Consider `O=C(O)CCCCCCCCCNC(=O)c1ccccc1O`, for which the APTT was 153 s.

`Cc1ccccc1C(=O)NCCCCCCCCCCCC(=O)O` registered an APTT of 30 s.

The molecule `O=C(O)CCCCCNC(=O)c1ccccc1` had an APTT of 33 s.

`O=C(O)CCCCCCCNC(=O)c1ccccc1O` [SALCAPROZIC ACID] gave an APTT of 125 s.

The molecule `O=C(O)CCCCCCCNC(=O)c1ccccc1F` displayed an APTT of 25 s.

`Cc1ccccc1C(=O)NCCCCCC(=O)O` gave an APTT of 26 s.

`O=C(O)CCCCCCCCCNC(=O)c1ccccc1F` gave an APTT of 27 s.

Consider `COc1ccccc1C(=O)NCCCCCC(=O)O`, for which the APTT was 31 s.

With `COc1ccccc1C(=O)NCCCCCCCCCC(=O)O`, the APTT came out at 50 s.

As for `O=C(O)CCCNC(=O)c1ccccc1`, the APTT is on record as 22 s.

Regarding `O=C(O)CCCNC(=O)c1ccccc1F`, the APTT turned out to be 22 s.

`O=C(O)CCCNC(=O)c1ccccc1O` came in with an APTT of 31 s.

`O=C(O)CCCCCNC(=O)c1ccccc1O` came in with an APTT of 24 s.

In turn, `Cc1ccccc1C(=O)NCCCC(=O)O` registered an APTT of 24 s.

Molecule `O=C(O)CCCCCCCCCCCNC(=O)c1ccccc1O` yielded an APTT of 86 s.

Regarding `O=C(O)CCCCCNC(=O)c1ccccc1F`, the APTT was 28 s.

`O=C(O)CCCCCCCNC(=O)c1ccccc1` displayed an APTT of 21 s.

Regarding `Cc1ccccc1C(=O)NCCCCCCCC(=O)O`, the APTT was 23 s.

Take `COc1ccccc1C(=O)NCCCCCCCCCCCC(=O)O`: the APTT is given as 54 s.

For the molecule `COc1ccccc1C(=O)NCCCC(=O)O`, the APTT came to 26 s.
